≈ marks a conversion by molar mass, not a printed value. Calls of active or inactive are those of the source. The rule behind the calls is not given here.
Assays:
dengue virus type 2 = assay: Antiviral activity against DENV-2 infected in human A549 or Mesocricetus auratus BHK21 cells preincubated for 30 mins further incubated for 1 hr followed by replacement of fresh medium containing compounds and measured at 8 hrs post infection by renilla luciferase assay; type: functional, organism-based
How it was run: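 Reporter DENV-2 carrying Renilla luciferase, MOI 1. Inoculum preincubated 30 min with compound, left on cells 1 h, then replaced by fresh medium containing compound. Luciferase read at 8 h p.i., reflecting entry and translation of incoming genome. EC50 is the concentration giving a two-fold drop in luciferase versus control; mean of at least two independent experiments.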

[1] = Cytotoxicity against human A549 cells assessed as reduction in cell viability after 48 hrs by MTT assay; type: cell-based
[2] = Selectivity index, ratio of CC50 for human A549 or Mesocricetus auratus BHK21 cells to EC50 for antiviral activity against DENV-2 infected in A549or Mesocricetus auratus BHK21 cells; type: toxicity; conditions: read-out: Ratio CC50/EC50
Dengue virus = assay: Antiviral activity in DENV infected in cells assessed as reduction in intracellular viral RNA level after 48 hrs by RT-PCR analysis
[3] = Solubility in simulated gastric fluid at 1 mg incubated for 24 hrs in shaker and measured after 24 hrs by shake-flask method based UV-VIS-NIR spectrophotometric analysis; type: physicochemical
How it was run: (§1)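 Shake-flask method: 1.0 mg compound in 1 mL simulated gastric fluid (pH 1.2), mixed at 1500 rpm at 37 °C for 24 h, then held at 37 °C for 24 h. Filtered at 0.2 µm and read by UV-VIS-NIR spectrophotometry against a calibration curve. Reported as mean ± SD of two independent experiments run in triplicate.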

[4] = Solubility in simulated intestinal fluid at 1 mg incubated for 24 hrs in shaker and measured after 24 hrs by shake-flask method based UV-VIS-NIR spectrophotometric analysis; type: physicochemical
How it was run: as §1, with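 “intestinal” for “gastric”, “6.8),” for “1.2),”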

[5] = Solubility in PBS at 1 mg incubated for 24 hrs in shaker and measured after 24 hrs by shake-flask method based UV-VIS-NIR spectrophotometric analysis; type: physicochemical
How it was run: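 Shake-flask method: 1.0 mg compound in 1 mL PBS (pH 7.4), mixed at 1500 rpm at 37 °C for 24 h, then held at 37 °C for 24 h. Filtered at 0.2 µm and read by UV-VIS-NIR spectrophotometry against a calibration curve. Reported as mean ± SD of two independent experiments run in triplicate.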

[6] = Half life in simulated gastric fluid at 50 uM measured up to 120 mins at pH 1.2 by HPLC-MS analysis; type: ADME
How it was run: (§2)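 DMSO stock diluted in acetonitrile, added to PBS (pH 7.4), SGF (pH 1.2) or SIF (pH 6.8) at 50 μM final; shaking water bath 37°C, triplicate. Samples at 0–120 min quenched with acetonitrile containing warfarin internal standard, centrifuged, diluted in methanol:water, analysed by HPLC-MS (C18, ESI positive); quantified by peak area ratio to internal standard.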

[7] = Half life in simulated intestinal fluid at 50 uM measured up to 120 mins at pH 6.8 by HPLC-MS analysis; type: ADME; how it was run: as §2
[8] = Half life in PBS at 50 uM measured up to 120 mins at pH 7.4 by HPLC-MS analysis; type: physicochemical; how it was run: as §2
[9] = Half life in mouse plasma at 50 uM measured up to 120 mins by HPLC-MS analysis; type: ADME, cell-free
How it was run: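 Mouse plasma diluted to 80% with PBS, preheated; compound added at 50 μM final from DMSO stock; 37°C shaking, triplicate. Samples at 0–120 min deproteinized with cold acetonitrile plus warfarin internal standard, centrifuged at 4°C, supernatant diluted in methanol:water, HPLC-MS; peak area ratio to internal standard. Enalapril positive control.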

A549 = assay: Cytotoxicity against human A549 cells at 50 uM after 48 hrs by MTT assay; type: cell-based; conditions: a549, 48 h

Compound | EC50 (dengue virus type 2) [µM] | CC50 at 48 h [1] [µM] | selectivity ratio [2] | also measured
Cc1ccc(-c2ccc(Nc3ccnc(NC4CC(C)(C)NC(C)(C)C4)n3)cc2)cc1 | 1.51 | 12 | 8 | 
CC1(C)CC(Nc2nccc(NCc3ccc(Cl)cc3)n2)CC(C)(C)N1 | 1.8 | 21.1 | 12 | 
CC1(C)CC(Nc2nccc(Nc3ccc(-c4cccc(Cl)c4)cc3)n2)CC(C)(C)N1 | 0.54 | 5.1 | 10 | Activity (Dengue virus): Active
CC1(C)CC(Nc2nccc(Nc3ccc(Cl)cc3)n2)CC(C)(C)N1 | 1.9 | 18.6 | 10 | 
Clc1ccc(/C=N/Nc2ccnc(NCCN3CCOCC3)n2)c(Cl)c1 | 10.6 | 76.5 | 8 | 
Clc1ccc(CNc2ccnc(NCc3cccnc3)n2)cc1 | 23.7 |  |  | 
CC1(C)CC(Nc2nccc(Nc3ccc(-c4ccccc4)cc3)n2)CC(C)(C)N1 |  |  |  | solubility thermodynamic at 24 h [3]: 0.076 mg/mL (≈ 189 µM); solubility thermodynamic at 24 h [4]: 0.58 mg/mL (≈ 1440 µM); solubility thermodynamic at 24 h [5]: 0.093 mg/mL (≈ 232 µM); half-life at 50 µM [6]: > 2 h; half-life at 50 µM [7]: > 2 h; half-life at 50 µM [8]: > 2 h; half-life at 50 µM [9]: > 2 h
Clc1ccc(-c2ccc(Nc3ccnc(NCc4cccnc4)n3)cc2)cc1 | 4.1 | 25.7 | 6 | 
Cc1ccc(-c2ccc(Nc3ccnc(N4CCN(C)CC4)n3)cc2)cc1 | 4.9 | 27.7 | 6 | 
Clc1ccc(Nc2ccnc(NCCN3CCOCC3)n2)cc1 | 23.6 | 89.6 | 4 | Activity (A549): Non-Toxic
Clc1ccc(Nc2ccnc(NCc3cccnc3)n2)cc1 | 24 |  |  | 
CC1(C)CC(Nc2nccc(NCc3ccc(F)cc3)n2)CC(C)(C)N1 | 1.98 | 12.8 | 7 | 
OCCN1CCN(c2nccc(Nc3ccc(-c4ccccc4)cc3)n2)CC1 | 19.9 |  |  | 
COc1ccc(CNc2ccnc(NC3CC(C)(C)NC(C)(C)C3)n2)cc1 | 12.5 | 18.3 | 2 | 
O=C(Nc1ccnc(NCCN2CCOCC2)n1)c1ccc(-c2ccccn2)s1 | 3.3 | 10.5 | 4 | 
Clc1cccc(-c2ccc(Nc3ccnc(NCc4cccnc4)n3)cc2)c1 | 3.4 | 18.5 | 5 | 
CN1CCN(c2nccc(Nc3ccc(-c4cccc(Cl)c4)cc3)n2)CC1 | 2.9 | 15.3 | 5 | 
c1ccc(-c2ccc(Nc3ccnc(NCCN4CCCCC4)n3)cc2)cc1 |  |  |  | solubility thermodynamic at 24 h [3]: 0.506 mg/mL (≈ 1350 µM); solubility thermodynamic at 24 h [4]: 0.324 mg/mL (≈ 867 µM); solubility thermodynamic at 24 h [5]: 0.032 mg/mL (≈ 85.7 µM); half-life at 50 µM [6]: > 2 h; half-life at 50 µM [7]: > 2 h; half-life at 50 µM [8]: > 2 h; half-life at 50 µM [9]: > 2 h
Cc1ccc(CNc2ccnc(NC3CC(C)(C)NC(C)(C)C3)n2)cc1 | 4.9 | 15.2 | 3 | 
CN1CCN(c2nccc(Nc3ccc(-c4ccc(Cl)cc4)cc3)n2)CC1 | 3.3 | 23.5 | 5 | 
CC1(C)CC(Nc2nccc(Nc3ccc(-c4ccc(Cl)cc4)cc3)n2)CC(C)(C)N1 | 0.18 | 9.8 | 54 | Activity (Dengue virus): Active
c1ccc(-c2ccc(Nc3ccnc(OCCN4CCOCC4)n3)cc2)cc1 | 39.7 |  |  | 
Clc1ccc(-c2ccc(Nc3ccnc(NCCN4CCCCC4)n3)cc2)cc1 | 1.1 | 14.3 | 13 | 
Cc1ccc(Nc2ccnc(NCCN3CCOCC3)n2)cc1 | 21.3 | > 50 | > 2 | 
OCCN1CCN(c2nccc(Nc3ccc(Cl)cc3)n2)CC1 | 24 |  |  | 
c1ccc(-c2ccc(Nc3ccnc(NCCN4CCOCC4)n3)cc2)cc1 | 8.6 | 59 | 7 | 
Cc1ccc(-c2ccc(Nc3ccnc(NCCN4CCOCC4)n3)cc2)cc1 | 1.8 | 10.2 | 5 | 
